Experimental data as given in ChEMBL document CHEMBL5724801, “EUbOPEN Chemogenomics Library - Multiplex” (2024).
Values joined by “and” are separate entries in the source; they are usually repeats but may differ in a detail not shown here. Equal values may be shown once.

What was measured:
Fibroblast = assay: Multiplex assay against human fibroblast; format: toxicity, cell-based
Method in brief: (§1)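 Compound was added to live cells that had been stained at seeding with Hoechst33342, BioTracker Green Microtubule Cytoskeleton Dye, MitoTracker Red and Annexin V Alexa Fluor 680, and imaging followed on a CQ1 microscope at 37°C and 5% CO2. CellPathfinder machine-learning gating divided cells into Hoechst high-intensity objects or normal cells, normal cells into healthy, pyknosed or fragmented nuclei, and pyknosed cells into mitotic or apoptotic. Tubulin, mitochondrial-mass and membrane-permeability phenotypes are per cents of healthy-nucleus cells.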

HEK-293T = assay: Multiplex assay against HEK293T; format: toxicity, cell-based; conditions: human; method in brief: as §1
[1] = 24 h, 10 µM, compound concentration 10 uM
[2] = 48 h, 1 µM, compound concentration 1 uM
[3] = 48 h, 10 µM, compound concentration 10 uM
[4] = 12 h, 1 µM, compound concentration 1 uM
[5] = 12 h, 10 µM, compound concentration 10 uM
[6] = 24 h, 1 µM, compound concentration 1 uM

## N#Cc1cc(F)cc(-c2nc(-c3ccc(F)cn3)no2)c1
Fibroblast; [1]
  Population Healthy Nuclei (%): 70% and 33%
  Population Hoechst High Intensity Objects (%): 4% and 11%
  Population Membrane Permeable-Phenotype (%): 0% and 5%
  Population Mitochondria Different-Phenotype (%): 6% and 11%
  Population Mitotic Cells (%): 29% and 65%
  Population Normal (%): 95% and 88%
  Population Pyknosed Nuclei (%): 16% and 18%
  Population Tubulin-Different-Phenotype (%): 22% and 41%
  Total Cell Count: 170 and 120
Fibroblast; [2]
  Population Apoptotic (%): 61% and 50%
  Population Fragmented Nuclei (%): 21% and 45%
  Population Healthy Nuclei (%): 68% and 32%
  Population Hoechst High Intensity Objects (%): 1% and 5%
  Population Membrane Permeable-Phenotype (%): 0% and 3%
  Population Mitochondria Different-Phenotype (%): 3% and 7%
  Population Mitotic Cells (%): 38% and 50%
  Population Normal (%): 98% and 94%
  Population Pyknosed Nuclei (%): 9% and 22%
  Population Tubulin-Different-Phenotype (%): 23% and 57%
  Total Cell Count: 137 and 85
Fibroblast; [3]
  Population Apoptotic (%): 84% and 50%
  Population Fragmented Nuclei (%): 20% and 44%
  Population Healthy Nuclei (%): 63% and 38%
  Population Hoechst High Intensity Objects (%): 7% and 5%
  Population Membrane Permeable-Phenotype (%): 0% and 15%
  Population Mitochondria Different-Phenotype (%): 11% and 5%
  Population Normal (%): 92% and 94%
  Population Pyknosed Nuclei (%): 16% and 17%
  Population Tubulin-Different-Phenotype (%): 28% and 50%
  Total Cell Count: 162 and 110
HEK-293T; [4]
  Population Apoptotic (%): 38% and 64%
  Population Fragmented Nuclei (%): 10% and 6%
  Population Healthy Nuclei (%): 76% and 77%
  Population Hoechst High Intensity Objects (%): 5% and 8%
  Population Membrane Permeable-Phenotype (%): 0%
  Population Mitochondria Different-Phenotype (%): 41% and 55%
  Population Mitotic Cells (%): 61% and 36%
  Population Normal (%): 95% and 91%
  Population Pyknosed Nuclei (%): 12% and 15%
  Population Tubulin-Different-Phenotype (%): 25% and 22%
  Total Cell Count: 280 and 342
HEK-293T; [5]
  Population Apoptotic (%): 45%
  Population Fragmented Nuclei (%): 10% and 8%
  Population Healthy Nuclei (%): 73% and 77%
  Population Hoechst High Intensity Objects (%): 4% and 10%
  Population Membrane Permeable-Phenotype (%): 0%
  Population Mitochondria Different-Phenotype (%): 51% and 61%
  Population Mitotic Cells (%): 55% and 54%
  Population Normal (%): 95% and 89%
  Population Pyknosed Nuclei (%): 16% and 13%
  Population Tubulin-Different-Phenotype (%): 29% and 22%
  Total Cell Count: 383 and 269
HEK-293T; [6]
  Population Apoptotic (%): 43% and 48%
  Population Fragmented Nuclei (%): 9% and 7%
  Population Healthy Nuclei (%): 77% and 82%
  Population Hoechst High Intensity Objects (%): 6% and 7%
  Population Membrane Permeable-Phenotype (%): 0%
  Population Mitochondria Different-Phenotype (%): 19% and 36%
  Population Mitotic Cells (%): 56% and 51%
  Population Normal (%): 93% and 92%
  Population Pyknosed Nuclei (%): 12% and 9%
  Population Tubulin-Different-Phenotype (%): 12% and 15%
  Total Cell Count: 353 and 463
HEK-293T; [1]
  Population Apoptotic (%): 41% and 39%
  Population Fragmented Nuclei (%): 10%
  Population Healthy Nuclei (%): 74% and 79%
  Population Hoechst High Intensity Objects (%): 4% and 8%
  Population Membrane Permeable-Phenotype (%): 0%
  Population Mitochondria Different-Phenotype (%): 34% and 40%
  Population Mitotic Cells (%): 58% and 60%
  Population Normal (%): 95% and 91%
  Population Pyknosed Nuclei (%): 14% and 9%
  Population Tubulin-Different-Phenotype (%): 18% and 12%
  Total Cell Count: 479 and 363
HEK-293T; [2]
  Population Apoptotic (%): 35% and 27%
  Population Fragmented Nuclei (%): 15% and 11%
  Population Healthy Nuclei (%): 77% and 81%
  Population Hoechst High Intensity Objects (%): 1% and 0%
  Population Membrane Permeable-Phenotype (%): 1%
  Population Mitochondria Different-Phenotype (%): 16% and 18%
  Population Mitotic Cells (%): 64% and 72%
  Population Normal (%): 98% and 99%
  Population Pyknosed Nuclei (%): 6%
  Population Tubulin-Different-Phenotype (%): 11% and 10%
  Total Cell Count: 585 and 715
HEK-293T; [3]
  Population Apoptotic (%): 39% and 48%
  Population Fragmented Nuclei (%): 16%
  Population Healthy Nuclei (%): 75% and 77%
  Population Hoechst High Intensity Objects (%): 1% and 4%
  Population Membrane Permeable-Phenotype (%): 1%
  Population Mitochondria Different-Phenotype (%): 18% and 22%
  Population Mitotic Cells (%): 60% and 51%
  Population Normal (%): 98% and 95%
  Population Pyknosed Nuclei (%): 8% and 5%
  Population Tubulin-Different-Phenotype (%): 9% and 11%
  Total Cell Count: 643 and 501
